GSIS activator: GLuc luminescence reporter in INS-1E cells, primary screen for activators of glucose-dependent secretion of insulin | INS-1E GLuc reporter insulin secretion, 2-3 h | activation, % at 16.6 µM | 370,000 tested, 0.61% active;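 active means lowest replicate activation of at least 40%, so every replicate reaches that level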;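 further: 0% = median of neutral control wells and 100% = median of IBMX positive control wells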
miR-122 sensor: inhibitors of miR-122 in Huh7 cells | 340,000 tested, 0.3% active | activation (reporter increase), % at 12.5 µM | Huh7 miR-122 Renilla luciferase sensor, 48 h; neutral wells = 0, positive control = 100;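 active means mean replicate activation score at least 90 and every replicate individually at or above 90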;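 further: higher luciferase means less miR-122 activity so hits act as miR-122 inhibitors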
F508del corr: CFTR F508del correction in bronchial cells. CFBE cells, YFP halide quenching; stimulated with forskolin plus potentiator P3; % fluorescence drop versus neutral controls. activity (quench increase), % at 7.58 µM. 350,000 tested, 0.36% active;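 active means mean added fluorescence quench of at least 8% versus neutral control, with both replicates also reaching 8%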;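 further: cells transiently co-express mutant CFTR-F508del with the halide-sensitive YFP; corrector assay measuring rescue of mutant channel to the surface after 24 h compound exposure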
Env fusion inh: HIV envelope-mediated fusion inhibition | inhibition, % at 12.3 µM | HeLa-JRFL Env/CEM21 cell fusion, luciferase | AID 651610 | 360,000 tested, 1.1% active;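 active means mean replicate inhibition score of at least 50 and every replicate individually at or above 50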;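 further: 0% = plate neutral controls and 100% = maraviroc near 300 nM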
rRNA inh HTS: selective bacterial rRNA inhibition in E. coli; E. coli WT GFP vs humanized-ribosome RFP mutants, fluorescence, 24 h; active compounds read low; DMSO median 0, no signal -100; GFP signal change (wild-type ribosome), % (test concentration not listed); 350,000 tested, 1.6% active; AID 720706;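 active means significant combined selectivity score with lowered wild-type GFP, culture density cut under 30%, mutant RFP and density less affected; inactive means any of these conditions unmet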
Cneo AK release: causes C. neoformans cell lysis; adenylate kinase release luminescence, 4 h; normalised: neutral wells 0, clomiphene wells 100; lysis activity, % at 15 µM; 360,000 tested, 0.2% active; AID 651654;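 active means mean lysis activity across replicates of at least 80%, whatever share of replicates individually reach that level; inactive means mean lysis activity below 80%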
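Schedule: static 4 h at 37 °C with compound, 1 h detection; system: C. neoformans cells; benchmarks: Clomiphene as positive control; buffer or medium: fresh YPD medium; measure: luminescence rise reflecting yeast cell lysis; measured by: luminescent adenylate kinase detection reagent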
An asterisk follows results filed as active; nt = no result given; [ ] = remark or other dose. Hits are enriched below; roughly 3.1% of the tested compounds scored in any of these assays.

SMILES	GSIS activator	miR-122 sensor	F508del corr	Env fusion inh	rRNA inh HTS	Cneo AK release
O=C(c1ccncc1)N1C[C@@H]2[C@H](c3ccccc31)[C@@H](CO)N2C(=O)Nc1ccccc1Cl	1.4	-12.2[16.7 µM]	-0.8	nt	-0.8	-5.9
C[C@H]1CN([C@@H](C)CO)C(=O)c2cccc(NS(=O)(=O)c3ccc(Cl)cc3)c2O[C@@H]1CN(C)Cc1ccc(C(F)(F)F)cc1	-24.5	48.8[16.7 µM]	-1.7	57.0*[16.7 µM]	-0.8	2.5
CC(C)(C)CC(C)(C)NC(=S)Nc1ccc2nc(-c3ccccn3)c(-c3ccccn3)nc2c1	nt	-18.6	nt	58.1*	nt	3.8
C[C@H]1Cn2cnc(C(=O)N3CCN(C(=O)OC(C)(C)C)CC3)c2C(=O)N1	3.3	nt	-0.1	-37.2	19.8	nt
COc1ccc(-c2cnnn2-c2ccc(NC(=O)c3ccco3)cc2)cc1OC	nt	0.3	nt	-20.1	nt	7.5
COCCNC(=O)C[C@@H]1C[C@H]2c3cc(NC(=O)C4CCC4)ccc3O[C@H]2[C@@H](CO)O1	12.6	13.8[16.7 µM]	1.9	20.0[16.7 µM]	3.4	84.4*
CCOC(=O)C1=NN(C(=O)Nc2cccc(C(F)(F)F)c2)C2C(=O)N(c3cccc(C(F)(F)F)c3)C(=O)C12 (stereo not given)	100.1*	-5.0	nt	nt	nt	nt
O=[N+]([O-])c1ccc(C2CCCC/C2=N/OCc2ccc(F)cc2)c([N+](=O)[O-])c1 (stereo not given)	nt	-1.3	nt	64.8*	nt	-0.5
CN(C)CC/C=C1/c2cc(F)ccc2Sc2ccc(Cl)cc21	-22.7	-3.1	-3.0	18.5	-50.1*	-3.9
OC(c1ccccc1)(c1ccccc1)C1CCN(CCCOc2cc(F)cc(F)c2)CC1	-42.1	nt	1.8	23.6	5.2	nt
C[C@@H]1CN([C@@H](C)CO)C(=O)c2cc(NS(=O)(=O)c3ccc(F)cc3)ccc2O[C@@H]1CN(C)S(C)(=O)=O	7.0	1.8[16.7 µM]	-1.8	5.7[16.7 µM]	-0.2	nt
N#Cc1ccc(OCC(=O)N2CCN(S(=O)(=O)c3ccc(Cl)s3)CC2)cc1	-9.7	nt	4.0	4.9	-19.5*	0.4
C[C@H](CO)N1C[C@H](C)[C@@H](CN(C)S(=O)(=O)c2ccc(F)cc2)Oc2ccc(N(C)C)cc2CC1=O	6.8	-1.7[16.7 µM]	1.8	nt	1.3	-1.5
Nc1ncnc2c1nc(Sc1ccc(Cl)cc1)n2[C@@H]1O[C@@H]2COP(=O)(O)O[C@H]2[C@H]1O	64.1*	2.2	2.3	14.3	nt	-0.7
CCOC(=O)c1nccnc1C(=O)Nc1cccc(C(F)(F)F)c1	6.1	-1.4	-2.7	-4.6	14.0	nt
O=C(c1ccco1)N1CCN(C(=S)Nc2ccc(Br)cc2Cl)CC1	-2.4	nt	2.9	34.1	-43.7*	4.5
O=C(COc1ccc(Cl)cc1)Nc1ccc(C(=O)NCc2cccnc2)cc1	nt	11.3	nt	nt	nt	-0.1
COc1cccc(-c2ccc([C@H]3[C@@H](CO)N4CCCCN(CC5CC5)C[C@@H]34)cc2)c1	-3.9	16.8[16.7 µM]	3.3	nt	5.4	54.9
CCCNC(=O)N(C)C[C@H]1Oc2ncc(-c3ccc(C(=O)N(C)C)cc3)cc2C(=O)N([C@H](C)CO)C[C@@H]1C	-9.6	nt	2.4	-18.6[16.7 µM]	0.6	-4.1
COc1ccc(NS(=O)(=O)c2cc(-c3cnc(C4CC4)o3)ccc2C)cc1	3.7	292.9*	5.2	30.7	-7.5	0.4
C[C@H](NC(=O)c1ncn2c1C(=O)NC[C@H]2C)c1ccccc1	7.0	6.4	-2.1	-24.5	2.4	0.8
Cn1c(/C(C#N)=C/c2ccc(O)cc2)nc2ccccc21	42.0*	nt	2.2	-69.2	-21.9	-4.6
CN(C(=O)COC(=O)c1cnc(Cl)c(Cl)c1)C1CCCCC1	nt	-6.6	-0.8	-4.8	-14.2*	-1.0
COc1ccc(S(=O)(=O)N(C)C[C@H]2Oc3ccc(NC(=O)C4CC4)cc3CC(=O)N([C@H](C)CO)C[C@@H]2C)cc1	13.2	8.5[16.7 µM]	0.1	12.7[16.7 µM]	-1.8	3.7
COc1ccc(S(=O)(=O)Nc2ccc3c(c2)CC(=O)N([C@H](C)CO)C[C@@H](C)[C@@H](CN(C)C)O3)cc1	13.1	1.9[16.7 µM]	-2.2	nt	4.0	0.0
SMILES	GSIS activator	miR-122 sensor	F508del corr	Env fusion inh	rRNA inh HTS	Cneo AK release
CCSC1=NCCN1S(=O)(=O)c1ccc2ccccc2c1	-4.8	nt	1.0	-5.7	-30.4*	nt
CNC[C@@H]1Oc2ccc(NS(C)(=O)=O)cc2CC(=O)N([C@H](C)CO)C[C@H]1C	21.2	-0.9[16.7 µM]	0.0	64.9*[16.7 µM]	7.1	1.9
C[C@H](O)C#Cc1cnc2c(c1)C(=O)N([C@H](C)CO)C[C@H](C)[C@@H](CN(C)CC1CCCC1)O2	11.1	-19.1[16.7 µM]	-1.0	-8.9[16.7 µM]	1.9	11.0
Clc1ccc2c(c1)C(C1=NCCN1)c1ccccc1CS2 (stereo not given)	19.0	nt	nt	113.5*	nt	nt
COC(=O)c1ccc(CSc2cc(C)c3ccccc3n2)o1	3.0	nt	-1.1	11.6	-22.2*	nt
Cc1noc(C)c1NC(=O)Nc1ccc2c(c1)C(=O)N([C@H](C)CO)C[C@H](C)[C@H](CN(C)CC1CCCCC1)O2	4.7	-1.6[16.7 µM]	-0.6	-9.9[16.7 µM]	0.9	93.3*
CC(C)CCOP(=O)(c1ccc(N(C)C)cc1)C(O)c1c(Cl)cccc1Cl (stereo not given)	-2.8	69.0	1.3	75.3*	-35.5	1.7
CCOC(=O)C1=C(CC)Nc2ccccc2N=C1NC(=O)Nc1ccc(Cl)c(Cl)c1	-10.9	36.0	nt	113.5*	-56.0	-5.7
CCC[N+]1(CC#CCC(c2ccccc2)c2ccccc2)CCCCC1	-40.4	-7.0	nt	74.2*	-55.0	0.6
C[C@@H]1CN([C@@H](C)CO)C(=O)Cc2cc(NS(C)(=O)=O)ccc2O[C@@H]1CN(C)Cc1ccc(C(=O)O)cc1	3.8	-1.0[16.7 µM]	2.1	1.2[16.7 µM]	1.1	1.4
Cc1ccc(C(c2nnnn2CS(=O)(=O)c2ccc(C)cc2)N2CCCC2)cc1 (stereo not given)	-2.1	8.4	0.1	73.3*	11.1	nt
Nc1cccc(N2C(=O)c3cccc4c(N)ccc(c34)C2=O)c1	-2.8	-13.3	5.3	-9.6	73.9	-0.3
Cn1c(=O)c2nc(-c3ccccc3)c(-c3ccccc3)nc2n(C)c1=O	5.5	nt	-4.1	-15.6	-20.4*	nt
CNC[C@@H]1Oc2c(NS(=O)(=O)c3cccs3)cccc2C(=O)N([C@H](C)CO)C[C@H]1C	13.2	-1.2[16.7 µM]	1.0	nt	-0.8	-2.0
CCc1c(C)sc2nc3c(C(=O)N4CCOCC4)cc(C(=O)c4ccccc4O)cn3c(=O)c12	-2.2	7.6	-1.2	7.7	19.0	1.2
C[C@H](CO)N1C[C@H](C)[C@@H](CN(C)S(=O)(=O)c2ccccc2)OCCCC[C@H](C)Oc2ccc(NC(=O)c3ccccc3)cc2C1=O	-7.4	-6.3[16.7 µM]	-0.4	-67.1[16.7 µM]	-3.3	-0.3
Cn1cnc(S(=O)(=O)N2CC[C@@H]3[C@H](CO)Nc4ccc(C#Cc5ccccc5F)cc4[C@@H]32)c1	3.1	-5.6[16.7 µM]	-1.2	nt	-1.7	-3.9
Cc1ccccc1Nc1nnc(SCC2CCCCO2)s1 (stereo not given)	-4.8	-6.5	nt	-46.8	-22.1*	-9.7
O=[N+]([O-])c1ccccc1NCCNc1ncc(C(F)(F)F)cc1Cl	-1.5	-4.4	nt	nt	nt	nt

Compound activity as filed in PubChem BioAssay.
